Reference: ChEMBL document CHEMBL1157486, “2-Substituted-16-ene-22-thia-1alpha,25-dihydroxy-26,27-dimethyl-19-norvitamin D3 analogs: Synthesis, biological evaluation, and crystal structure” (Bioorg Med Chem, 2008)
pEC50: −log10 of the molar value. Where “and” joins values, the source holds several entries; their conditions need not be identical. Equal values may be shown once.

Legend:
[1] = molecular target: Vitamin D3 receptor (Homo sapiens) (UniProt P11473); experiment: Increase in human VDR-mediated transcriptional activity in african green monkey COS7 cells after 24 hrs by luciferase assay
[2] = molecular target: T1, Vitamin D3 receptor (Rattus norvegicus) (UniProt P13053); experiment: Displacement of [3H]1-alpha,25-(OH)2D3 from rat recombinant VDR expressed in Escherichia coli BL21 (DE3)
T1 sequence (whole entry): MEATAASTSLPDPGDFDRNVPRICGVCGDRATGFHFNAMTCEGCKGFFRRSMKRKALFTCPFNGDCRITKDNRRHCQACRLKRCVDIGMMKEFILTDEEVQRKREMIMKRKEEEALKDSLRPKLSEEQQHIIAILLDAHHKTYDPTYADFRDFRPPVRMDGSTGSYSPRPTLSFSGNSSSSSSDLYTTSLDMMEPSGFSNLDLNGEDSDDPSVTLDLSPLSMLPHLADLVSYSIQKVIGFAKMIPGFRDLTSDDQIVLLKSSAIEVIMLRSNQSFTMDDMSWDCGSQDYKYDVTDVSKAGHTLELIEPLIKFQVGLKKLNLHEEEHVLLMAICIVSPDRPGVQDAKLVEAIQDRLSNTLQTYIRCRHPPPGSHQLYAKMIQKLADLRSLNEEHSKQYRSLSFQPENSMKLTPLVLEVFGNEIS
Outline: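 Rat VDR-LBD lysate (sonicated cells) diluted ~1000-fold in 50 mM Tris pH 7.5 with 100 mM KCl, 5 mM DTT, 0.5% CHAPS and BSA 100 µg/mL. Ligand in EtOH preincubated 1 h at room temperature, then [3H]1α,25-(OH)2D3 (~5000 dpm) added for 18 h at 4 °C. Free ligand removed with dextran-coated charcoal, and bound fraction counted by scintillation. At least twice in duplicate.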

Bone marrow cell = experiment: Effect on osteoclast formation in ddY mouse bone marrow cells co cultured with […] after 7 days
[3] = Mus musculus, ddY, Bone marrow cell, 168 h

Row | SMILES | pEC50 [1] | Activity [2] | further results
1 | CCC(O)(CC)CS[C@H](C)C1=CC[C@H]2/C(=C/C=C3C[C@@H](O)C(=CCO)[C@H](O)C3)CCC[C@]12C [listing 1 of 2 here] | 9.70 |  | 
2 | CCC(O)(CC)CCCS[C@H](C)C1=CC[C@H]2/C(=C/C=C3C[C@@H](O)C[C@H](O)C3)CCC[C@]12C |  | 8% | 
3 | CCC(O)(CC)CSC(C)C1=CCC2/C(=C/C=C3C[C@@H](O)C(=CCO)[C@H](O)C3)CCC[C@]12C (stereo partly specified) [listing 1 of 2 here] | 10.07 |  | 
4 | CCC(O)(CC)CSC(C)C1=CCC2/C(=C/C=C3/C[C@@H](O)[C@H](OCCO)[C@H](O)C3)CCC[C@]12C (stereo partly specified) | 10.57 |  | pEC50 (Bone marrow cell; bone marrow cell): 10.40
5 | [H][C@@]12CC=C([C@@H](C)SCC(O)(CC)CC)[C@@]1(C)CCC/C2=C\C=C1/C[C@@H](O)[C@H](OCCO)[C@H](O)C1 (stereo partly specified) | 10.62 |  | pEC50 (Bone marrow cell; [3]): 9.66
6 | CCC(O)(CC)CCCS[C@@H](C)C1=CC[C@H]2/C(=C/C=C3C[C@@H](O)C[C@H](O)C3)CCC[C@]12C |  | 100% | 
7 | CCC(O)(CC)CS[C@H](C)C1=CC[C@H]2/C(=C/C=C3C[C@@H](O)C(=CCO)[C@H](O)C3)CCC[C@]12C [listing 2 of 2 here] | 10.54 |  | 
8 | [H][C@@]12CC=C([C@@H](C)SCC(O)(CC)CC)[C@@]1(C)CCC/C2=C\C=C1/C[C@@H](O)[C@@](C)(O)[C@H](O)C1 (stereo partly specified) | 8.35 |  | 
9 | [H][C@@]12CC=C([C@@H](C)SCC(O)(CC)CC)[C@@]1(C)CCC/C2=C\C=C1\C[C@@H](O)[C@@](C)(O)[C@H](O)C1 (stereo partly specified) | 9.92 |  | 
10 | CCC(O)(CC)CS[C@@H](C)C1=CC[C@H]2/C(=C/C=C3C[C@@H](O)C[C@H](O)C3)CCC[C@]12C |  | 60% | 
11 | CCC(O)(CC)CSC(C)C1=CCC2/C(=C/C=C3C[C@@H](O)C(C)(O)[C@H](O)C3)CCC[C@]12C (stereo partly specified) |  | 18% and 1% | 
12 | CCC(O)(CC)CCS[C@@H](C)C1=CC[C@H]2/C(=C/C=C3C[C@@H](O)C[C@H](O)C3)CCC[C@]12C |  | 100% | 
13 | CCC(O)(CC)CSC(C)C1=CCC2/C(=C/C=C3C[C@@H](O)C(=CCO)[C@H](O)C3)CCC[C@]12C (stereo partly specified) [listing 2 of 2 here] | 10.59 |  | 
14 | CCC(O)(CC)CS[C@H](C)C1=CC[C@H]2/C(=C/C=C3C[C@@H](O)C[C@H](O)C3)CCC[C@]12C |  | 6% | 
15 | CCC(O)(CC)CS[C@H](C)C1=CC[C@H]2/C(=C/C=C3C[C@@H](O)C(C)(O)[C@H](O)C3)CCC[C@]12C (stereo partly specified) |  | 12% and 0.5% | 

More lines, main results first:

Row | pEC50 [1] | Activity [2] | SMILES | further results
16 | 11.68 |  | CCC(O)(CC)CSC(C)C1=CCC2/C(=C/C=C3\C[C@@H](O)[C@H](OCCO)[C@H](O)C3)CCC[C@]12C (stereo partly specified) | pEC50 (Bone marrow cell; [3]): 10.46
17 |  | 100% | C=C1/C(=C\C=C2/CCC[C@]3(C)[C@@H]([C@H](C)CCCC(C)(C)O)CC[C@@H]23)C[C@@H](O)C[C@@H]1O [CALCITRIOL] | pEC50 (Bone marrow cell; [3]): 8.70
18 | 9.94 |  | [H][C@@]12CC=C([C@@H](C)SCC(O)(CC)CC)[C@@]1(C)CCC/C2=C\C=C1\C[C@@H](O)[C@H](OCCO)[C@H](O)C1 (stereo partly specified) | pEC50 (Bone marrow cell; bone marrow cell): 9.37
19 | 8.72 |  | CCC(O)(CC)CSC(C)C1=CCC2/C(=C/C=C3/C[C@@H](O)[C@](C)(O)[C@H](O)C3)CCC[C@]12C (stereo partly specified) | 
20 | 10.77 |  | CCC(O)(CC)CSC(C)C1=CCC2/C(=C/C=C3\C[C@@H](O)[C@](C)(O)[C@H](O)C3)CCC[C@]12C (stereo partly specified) | 
21 |  | 4% | CCC(O)(CC)CCS[C@H](C)C1=CC[C@H]2/C(=C/C=C3C[C@@H](O)C[C@H](O)C3)CCC[C@]12C | 
